Values belong to the molecule of their own block, whether it stands above or below them. Where a SMILES comes first, the peptide text is derived from it. [ ]: non-standard residue; d: D form. The star is where a group is joined. X1 = Nc1nccc(-c2ccc(C(=O)*)s2)n1; Ahx = NCCCCCC(=O)O
Tests used:
[1] = target: T1, Rho-associated protein kinase 2 (Homo sapiens, UniProt O75116); assay: Displacement of ARC583 from ROCK2
[2] = target: T2, RAC-gamma serine/threonine-protein kinase (Homo sapiens, UniProt Q9Y243); assay: Inhibition of PKBgamma in presence of 100 uM ATP
Summary of the method: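 Kinetic phosphorylation assays with PKA catalytic subunit (PKAc) or PKB catalytic subunit (PKBc) at fixed ATP. ATP Km values taken as 20 for PKAc and 100 for PKBc.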

[3] = target: AMP-activated protein kinase (AMPK) alpha-1/beta-1/gamma-1 (Homo sapiens) (UniProt P54619+Q9Y478+Q13131); assay: Inhibition of AMPK alpha-1/beta-1/gamma-1 at 100 nM relative to control; type: protein-complex assay
Summary of the method: (§1)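 Kinase panel screen with inhibitor at 100 nM and ATP at about the Km of each kinase. Activity is given as percent inhibition relative to control incubations with the inhibitor omitted. Values are means of duplicate determinations, with the spread reported as the difference between duplicates.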

[4] = target: Aurora kinase A (Homo sapiens) (UniProt O14965); assay: Inhibition of Aurora A at 100 nM relative to control; summary of the method: as §1
[5] = target: Calcium/calmodulin-dependent protein kinase type 1D (Homo sapiens) (UniProt Q8IU85); assay: Inhibition of CaMK 1delta at 100 nM relative to control; summary of the method: as §1
[6] = target: Calcium/calmodulin-dependent protein kinase type II subunit alpha (Homo sapiens) (UniProt Q9UQM7); assay: Inhibition of CaMK2alpha at 100 nM relative to control; summary of the method: as §1
[7] = target: Calcium/calmodulin-dependent protein kinase type II subunit beta (Homo sapiens) (UniProt Q13554); assay: Inhibition of CaMK2beta at 100 nM relative to control; summary of the method: as §1
[8] = target: Cyclin-dependent kinase 2/cyclin A (Homo sapiens) (UniProt P24941+P20248+P78396); assay: Inhibition of CDK2/cyclin A at 100 nM relative to control; type: protein-complex assay; summary of the method: as §1
[9] = target: Serine/threonine-protein kinase Chk1 (Homo sapiens) (UniProt O14757); assay: Inhibition of CHK1 at 100 nM relative to control; summary of the method: as §1
[10] = target: Serine/threonine-protein kinase Chk2 (Homo sapiens) (UniProt O96017); assay: Inhibition of CHK2 at 100 nM relative to control; summary of the method: as §1
[11] = target: Death-associated protein kinase 3 (Homo sapiens) (UniProt O43293); assay: Inhibition of DAPK3 at 100 nM relative to control; summary of the method: as §1
[12] = target: Glycogen synthase kinase-3 alpha (Homo sapiens) (UniProt P49840); assay: Inhibition of GSK3alpha at 100 nM relative to control; summary of the method: as §1
[13] = target: Glycogen synthase kinase-3 beta (Homo sapiens) (UniProt P49841); assay: Inhibition of GSK3-beta at 100 nM relative to control; summary of the method: as §1
[14] = target: Maternal embryonic leucine zipper kinase (Homo sapiens) (UniProt Q14680); assay: Inhibition of MELK at 100 nM relative to control; summary of the method: as §1
[15] = target: Ribosomal protein S6 kinase alpha-5 (Homo sapiens) (UniProt O75582); assay: Inhibition of MSK1 at 100 nM relative to control; summary of the method: as §1
[16] = target: Ribosomal protein S6 kinase alpha-4 (Homo sapiens) (UniProt O75676); assay: Inhibition of MSK2 at 100 nM relative to control; summary of the method: as §1
[17] = target: Ribosomal protein S6 kinase beta-1 (Homo sapiens) (UniProt P23443); assay: Inhibition of p70S6 at 100 nM relative to control
Summary of the method: (§2)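 Kinase panel screen with the inhibitor at 100 nM and ATP at a concentration of about Km for each kinase. Activity was expressed as percent inhibition relative to control incubations that lacked inhibitor. Values are means of duplicate determinations, and the difference between the duplicates is also reported.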

[18] = target: Serine/threonine-protein kinase PAK 3 (Homo sapiens) (UniProt O75914); assay: Inhibition of PAK3 at 100 nM relative to control; summary of the method: as §1
[19] = target: Serine/threonine-protein kinase PAK 4 (Homo sapiens) (UniProt O96013); assay: Inhibition of PAK4 at 100 nM relative to control; summary of the method: as §1
[20] = target: Serine/threonine-protein kinase PAK 6 (Homo sapiens) (UniProt Q9NQU5); assay: Inhibition of PAK6 at 100 nM relative to control; summary of the method: as §1
[21] = target: Serine/threonine-protein kinase pim-1 (Homo sapiens) (UniProt P11309); assay: Inhibition of PIM1 at 100 nM relative to control; summary of the method: as §1
[22] = target: Serine/threonine-protein kinase pim-2 (Homo sapiens) (UniProt Q9P1W9); assay: Inhibition of PIM2 at 100 nM relative to control; summary of the method: as §1
[23] = target: cAMP-dependent protein kinase catalytic subunit alpha (Homo sapiens, UniProt P17612); assay: Inhibition of PKA Calpha at 100 nM relative to control; summary of the method: as §1
[24] = target: RAC-alpha serine/threonine-protein kinase (Homo sapiens) (UniProt P31749); assay: Inhibition of PKBalpha at 100 nM relative to control; summary of the method: as §1
[25] = target: RAC-beta serine/threonine-protein kinase (Homo sapiens) (UniProt P31751); assay: Inhibition of PKBbeta at 100 nM relative to control; summary of the method: as §1
[26] = target: T2, RAC-gamma serine/threonine-protein kinase; assay: Inhibition of PKBgamma at 100 nM relative to control; summary of the method: as §1
[27] = target: Protein kinase C alpha type (Homo sapiens) (UniProt P17252); assay: Inhibition of PKCalpha at 100 nM relative to control; summary of the method: as §1
[28] = target: Protein kinase C beta type (Homo sapiens) (UniProt P05771); assay: Inhibition of PKCbeta1 at 100 nM relative to control; summary of the method: as §1
[29] = target: Protein kinase C beta type (Homo sapiens) (UniProt P05771); assay: Inhibition of PKCbeta2 at 100 nM relative to control; summary of the method: as §1
[30] = target: Protein kinase C delta type (Homo sapiens) (UniProt Q05655); assay: Inhibition of PKCdelta at 100 nM relative to control; summary of the method: as §1
[31] = target: Protein kinase C epsilon type (Homo sapiens) (UniProt Q02156); assay: Inhibition of PKCepsilon at 100 nM relative to control; summary of the method: as §1
[32] = target: Protein kinase C gamma type (Homo sapiens) (UniProt P05129); assay: Inhibition of PKCgamma at 100 nM relative to control; summary of the method: as §1
[33] = target: Protein kinase C eta type (Homo sapiens) (UniProt P24723); assay: Inhibition of PKCeta at 100 nM relative to control; summary of the method: as §1
[34] = target: Protein kinase C iota type (Homo sapiens) (UniProt P41743); assay: Inhibition of PKCiota at 100 nM relative to control; summary of the method: as §1
[35] = target: Serine/threonine-protein kinase D1 (Homo sapiens) (UniProt Q15139); assay: Inhibition of PKCmu at 100 nM relative to control; summary of the method: as §1
[36] = target: Protein kinase C theta type (Homo sapiens) (UniProt Q04759); assay: Inhibition of PKCtheta at 100 nM relative to control; summary of the method: as §1
[37] = target: Protein kinase C zeta type (Homo sapiens) (UniProt Q05513); assay: Inhibition of PKCzeta at 100 nM relative to control; summary of the method: as §1
[38] = target: Serine/threonine-protein kinase D2 (Homo sapiens) (UniProt Q9BZL6); assay: Inhibition of PKD2 at 100 nM relative to control; summary of the method: as §1
[39] = target: Serine/threonine-protein kinase D3 (Homo sapiens) (UniProt O94806); assay: Inhibition of PKD3 at 100 nM relative to control; summary of the method: as §1
[40] = Inhibition of PKG1 at 100 nM relative to control; summary of the method: as §1
[41] = target: cGMP-dependent protein kinase 2 (Homo sapiens) (UniProt Q13237); assay: Inhibition of PKG2 at 100 nM relative to control; summary of the method: as §1
[42] = target: cAMP-dependent protein kinase catalytic subunit PRKX (Homo sapiens) (UniProt P51817); assay: Inhibition of PRKX at 100 nM relative to control; summary of the method: as §1
[43] = target: Rho-associated protein kinase 1 (Homo sapiens) (UniProt Q13464); assay: Inhibition of ROCK1 at 100 nM relative to control; summary of the method: as §1
[44] = target: T1, Rho-associated protein kinase 2; assay: Inhibition of ROCK2 at 100 nM relative to control; summary of the method: as §1
[45] = target: Ribosomal protein S6 kinase alpha-1 (Homo sapiens) (UniProt Q15418); assay: Inhibition of RSK1 at 100 nM relative to control; summary of the method: as §1
[46] = target: Ribosomal protein S6 kinase alpha-3 (Homo sapiens) (UniProt P51812); assay: Inhibition of RSK2 at 100 nM relative to control; summary of the method: as §1
[47] = target: Ribosomal protein S6 kinase alpha-2 (Homo sapiens) (UniProt Q15349); assay: Inhibition of RSK3 at 100 nM relative to control; summary of the method: as §2
[48] = target: Serine/threonine-protein kinase Sgk1 (Homo sapiens) (UniProt O00141); assay: Inhibition of SGK1 at 100 nM relative to control; summary of the method: as §2
[49] = target: Serine/threonine-protein kinase Sgk2 (Homo sapiens) (UniProt Q9HBY8); assay: Inhibition of SGK2 at 100 nM relative to control; summary of the method: as §2
[50] = target: Proto-oncogene tyrosine-protein kinase Src (Homo sapiens) (UniProt P12931); assay: Inhibition of SRC at 100 nM relative to control; summary of the method: as §2
[51] = target: 3-phosphoinositide-dependent protein kinase 1 (Homo sapiens) (UniProt O15530); assay: Inhibition of PDK1 at 100 nM relative to control

T2 sequence (Q9Y243 whole entry): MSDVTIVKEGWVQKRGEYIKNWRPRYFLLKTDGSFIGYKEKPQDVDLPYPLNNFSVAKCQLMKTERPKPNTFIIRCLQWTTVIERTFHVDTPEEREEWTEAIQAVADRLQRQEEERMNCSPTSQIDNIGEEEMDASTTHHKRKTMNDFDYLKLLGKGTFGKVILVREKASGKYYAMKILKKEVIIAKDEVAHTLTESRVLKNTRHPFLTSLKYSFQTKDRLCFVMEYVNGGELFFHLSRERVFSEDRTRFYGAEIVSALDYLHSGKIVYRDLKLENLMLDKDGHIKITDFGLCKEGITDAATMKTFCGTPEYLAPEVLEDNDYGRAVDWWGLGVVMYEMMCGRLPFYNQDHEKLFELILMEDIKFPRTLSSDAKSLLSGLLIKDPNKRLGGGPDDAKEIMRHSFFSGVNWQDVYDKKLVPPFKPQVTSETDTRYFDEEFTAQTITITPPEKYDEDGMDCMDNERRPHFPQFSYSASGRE
Sequence of Protein kinase C beta type (Homo sapiens) (P05771 2-671 limits assumed): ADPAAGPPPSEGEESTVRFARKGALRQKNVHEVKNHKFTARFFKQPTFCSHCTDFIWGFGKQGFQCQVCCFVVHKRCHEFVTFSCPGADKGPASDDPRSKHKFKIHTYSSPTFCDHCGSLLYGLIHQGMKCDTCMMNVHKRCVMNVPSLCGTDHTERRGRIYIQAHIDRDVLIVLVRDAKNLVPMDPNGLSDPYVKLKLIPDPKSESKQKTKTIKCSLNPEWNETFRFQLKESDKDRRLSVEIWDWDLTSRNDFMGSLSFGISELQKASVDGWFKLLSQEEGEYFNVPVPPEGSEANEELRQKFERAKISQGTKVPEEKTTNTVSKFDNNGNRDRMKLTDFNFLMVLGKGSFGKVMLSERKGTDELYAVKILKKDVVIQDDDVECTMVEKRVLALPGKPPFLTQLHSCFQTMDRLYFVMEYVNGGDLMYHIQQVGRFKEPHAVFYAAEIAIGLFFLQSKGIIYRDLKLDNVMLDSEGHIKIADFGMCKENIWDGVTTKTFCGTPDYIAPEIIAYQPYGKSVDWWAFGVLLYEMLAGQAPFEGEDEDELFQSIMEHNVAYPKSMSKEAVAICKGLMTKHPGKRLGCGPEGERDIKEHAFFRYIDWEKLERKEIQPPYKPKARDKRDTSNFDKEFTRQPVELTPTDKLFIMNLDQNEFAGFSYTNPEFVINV
Sequence of Calcium/calmodulin-dependent protein kinase type II subunit alpha (Homo sapiens) (Q9UQM7 whole entry): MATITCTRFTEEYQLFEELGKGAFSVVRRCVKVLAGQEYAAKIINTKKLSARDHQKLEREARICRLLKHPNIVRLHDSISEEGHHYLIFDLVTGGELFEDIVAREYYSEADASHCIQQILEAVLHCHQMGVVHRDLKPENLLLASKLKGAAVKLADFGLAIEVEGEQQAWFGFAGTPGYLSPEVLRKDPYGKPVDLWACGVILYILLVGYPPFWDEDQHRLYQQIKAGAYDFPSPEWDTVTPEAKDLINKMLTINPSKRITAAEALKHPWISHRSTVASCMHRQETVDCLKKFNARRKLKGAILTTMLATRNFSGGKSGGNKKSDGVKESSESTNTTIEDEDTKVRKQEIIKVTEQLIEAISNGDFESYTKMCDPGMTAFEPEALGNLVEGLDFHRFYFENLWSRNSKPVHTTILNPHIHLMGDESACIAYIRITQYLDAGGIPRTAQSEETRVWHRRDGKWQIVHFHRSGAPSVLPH
Sequence of Maternal embryonic leucine zipper kinase (Homo sapiens) (Q14680 whole entry, looked up): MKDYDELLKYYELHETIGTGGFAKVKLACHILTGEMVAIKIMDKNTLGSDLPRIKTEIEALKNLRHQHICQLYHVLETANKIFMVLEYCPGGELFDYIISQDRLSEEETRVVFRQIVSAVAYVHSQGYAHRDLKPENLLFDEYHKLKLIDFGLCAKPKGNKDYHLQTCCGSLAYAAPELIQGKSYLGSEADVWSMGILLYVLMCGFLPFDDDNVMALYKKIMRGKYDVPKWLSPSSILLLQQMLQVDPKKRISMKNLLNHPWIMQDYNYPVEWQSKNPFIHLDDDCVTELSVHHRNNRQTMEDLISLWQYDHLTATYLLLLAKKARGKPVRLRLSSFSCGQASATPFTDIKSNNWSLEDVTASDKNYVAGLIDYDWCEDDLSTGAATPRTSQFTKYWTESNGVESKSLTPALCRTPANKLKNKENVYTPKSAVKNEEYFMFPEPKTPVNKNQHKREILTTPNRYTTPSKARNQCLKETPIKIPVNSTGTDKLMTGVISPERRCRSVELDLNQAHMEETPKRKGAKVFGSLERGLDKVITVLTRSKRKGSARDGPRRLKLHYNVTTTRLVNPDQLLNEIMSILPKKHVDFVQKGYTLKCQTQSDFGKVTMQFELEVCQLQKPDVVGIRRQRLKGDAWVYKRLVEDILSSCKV
Sequence of cAMP-dependent protein kinase catalytic subunit PRKX (Homo sapiens) (P51817 whole entry): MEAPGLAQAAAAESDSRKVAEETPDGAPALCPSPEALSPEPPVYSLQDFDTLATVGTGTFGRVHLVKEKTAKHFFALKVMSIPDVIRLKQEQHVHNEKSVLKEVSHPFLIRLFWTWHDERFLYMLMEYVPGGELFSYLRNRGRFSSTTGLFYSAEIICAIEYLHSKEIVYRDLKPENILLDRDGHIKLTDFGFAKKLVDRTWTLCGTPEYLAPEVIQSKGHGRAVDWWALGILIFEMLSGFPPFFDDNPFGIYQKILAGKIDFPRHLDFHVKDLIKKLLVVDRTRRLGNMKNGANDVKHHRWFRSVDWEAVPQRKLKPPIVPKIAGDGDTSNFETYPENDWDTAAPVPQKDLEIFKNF
Sequence of Serine/threonine-protein kinase D2 (Homo sapiens) (Q9BZL6 whole entry): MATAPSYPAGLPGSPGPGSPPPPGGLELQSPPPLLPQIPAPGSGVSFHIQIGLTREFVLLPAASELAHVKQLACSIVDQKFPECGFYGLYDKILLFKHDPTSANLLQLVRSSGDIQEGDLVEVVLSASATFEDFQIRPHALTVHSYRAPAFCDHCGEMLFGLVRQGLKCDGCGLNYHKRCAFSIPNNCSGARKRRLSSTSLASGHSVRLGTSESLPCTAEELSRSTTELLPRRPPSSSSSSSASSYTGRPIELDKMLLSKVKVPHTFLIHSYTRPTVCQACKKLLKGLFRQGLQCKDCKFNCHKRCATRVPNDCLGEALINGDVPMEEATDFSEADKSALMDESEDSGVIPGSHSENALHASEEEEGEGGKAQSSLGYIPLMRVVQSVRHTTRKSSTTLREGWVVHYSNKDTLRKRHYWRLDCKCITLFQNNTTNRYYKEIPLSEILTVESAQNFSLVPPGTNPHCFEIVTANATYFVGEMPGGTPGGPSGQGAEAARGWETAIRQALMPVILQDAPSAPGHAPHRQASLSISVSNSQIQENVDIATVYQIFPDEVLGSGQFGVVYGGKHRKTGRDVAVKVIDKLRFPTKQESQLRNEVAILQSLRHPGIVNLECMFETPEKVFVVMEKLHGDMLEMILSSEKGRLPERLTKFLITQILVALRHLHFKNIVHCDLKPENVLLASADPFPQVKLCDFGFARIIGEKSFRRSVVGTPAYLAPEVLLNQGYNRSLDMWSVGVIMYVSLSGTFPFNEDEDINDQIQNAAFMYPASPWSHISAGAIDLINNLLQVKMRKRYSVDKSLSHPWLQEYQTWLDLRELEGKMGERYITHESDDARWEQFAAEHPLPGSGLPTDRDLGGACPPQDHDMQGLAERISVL
Sequence of Serine/threonine-protein kinase PAK 3 (Homo sapiens) (O75914 whole entry, looked up): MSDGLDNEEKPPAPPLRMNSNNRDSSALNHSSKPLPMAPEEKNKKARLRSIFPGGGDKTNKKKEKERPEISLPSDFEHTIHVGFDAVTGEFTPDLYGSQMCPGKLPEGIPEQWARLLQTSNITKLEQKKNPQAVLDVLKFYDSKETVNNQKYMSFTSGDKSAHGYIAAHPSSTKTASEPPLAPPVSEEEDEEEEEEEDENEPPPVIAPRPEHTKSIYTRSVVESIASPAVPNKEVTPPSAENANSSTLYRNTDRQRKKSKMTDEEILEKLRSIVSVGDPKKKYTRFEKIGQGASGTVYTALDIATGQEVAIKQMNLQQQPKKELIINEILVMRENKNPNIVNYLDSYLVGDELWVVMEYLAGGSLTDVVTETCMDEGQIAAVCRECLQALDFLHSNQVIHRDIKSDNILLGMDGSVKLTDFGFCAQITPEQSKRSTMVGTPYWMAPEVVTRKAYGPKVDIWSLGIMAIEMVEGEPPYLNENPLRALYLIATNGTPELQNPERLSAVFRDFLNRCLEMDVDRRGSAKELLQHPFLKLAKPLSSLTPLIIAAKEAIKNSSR

Kd [1]: < 3 nM
SMILES: NCCCC[C@@H](NC(=O)CCCCCNC(=O)[C@H]1O[C@@H](n2cnc3c(N)ncnc32)[C@H](O)[C@@H]1O)C(=O)NCCCCCC(=O)N[C@H](CCCN=C(N)N)C(=O)N[C@H](CCCN=C(N)N)C(N)=O

IC50 [2]: 12 nM
SMILES: NCCCC[C@@H](NC(=O)CCCCCNC(=O)c1ccc(-c2ccnc(N)n2)s1)C(=O)NCCCCCC(=O)N[C@H](CCCN=C(N)N)C(=O)N[C@H](CCCN=C(N)N)C(=O)N[C@H](CCCN=C(N)N)C(=O)N[C@H](CCCN=C(N)N)C(=O)N[C@H](CCCN=C(N)N)C(=O)N[C@H](CCCN=C(N)N)C(N)=O ({X1-Ahx}-[dK][Ahx][dR][dR][dR][dR][dR][dR]-NH2)

inhibition [3]: 41%
inhibition [4]: 46%
inhibition [5]: 25%
inhibition [6]: 10%
inhibition [7]: 22%
inhibition [8]: 6%
inhibition [9]: 82%
inhibition [10]: 33%
inhibition [12]: 8%
inhibition [13]: 4%
inhibition [14]: 83%
inhibition [15]: 112%
inhibition [16]: 112%
inhibition [17]: 99%
inhibition [18]: 69%
inhibition [19]: 21%
inhibition [20]: 70%
inhibition [21]: 97%
inhibition [22]: 95%
inhibition [23]: 104%
inhibition [24]: 97%
inhibition [25]: 80%
inhibition [26]: 100%
inhibition [27]: 92%
inhibition [28]: 100%
inhibition [29]: 104%
inhibition [30]: 97%
inhibition [31]: 103%
inhibition [32]: 108%
inhibition [33]: 106%
inhibition [34]: 24%
inhibition [35]: 93%
inhibition [36]: 91%
inhibition [37]: 38%
inhibition [38]: 79%
inhibition [39]: 90%
inhibition [40]: 105%
inhibition [41]: 78%
inhibition [42]: 106%
inhibition [43]: 106%
inhibition [44]: 106%
inhibition [45]: 97%
inhibition [46]: 103%
inhibition [47]: 97%
inhibition [48]: 97%
inhibition [49]: 91%
inhibition [50]: 26%
inhibition [51]: 65%
SMILES: N=C(N)NCCC[C@@H](NC(=O)[C@@H](CCCNC(=N)N)NC(=O)[C@@H](CCCNC(=N)N)NC(=O)[C@@H](CCCNC(=N)N)NC(=O)[C@@H](CCCNC(=N)N)NC(=O)[C@@H](CCCNC(=N)N)NC(=O)CCCCCNC(=O)[C@@H](CCCCN)NC(=O)CCCCCNC(=O)c1ccc(-c2ccnc(N)n2)s1)C(N)=O ({X1-Ahx}-[dK][Ahx][dR][dR][dR][dR][dR][dR]-NH2)
inhibition [11]: 44%
